Assay [1] has as its target Geranylgeranyl transferase type I (Homo sapiens, UniProt P49354+P53609). Kind of assay: Inhibition of recombinant GGTase 1 (unknown origin) assessed as decrease in prenylated fluorescent peptides level using dansyl-GCVLS and GGPP as substrate after 1 hr by HPLC-fluorescence detection analysis. The procedure, abridged:
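Reaction started by adding 12 nM recombinant GGTase I to pH 7.5 Tris buffer with DTT, 5 mM MgCl2, 50 µM ZnCl2, 10 mM KCl, 0.04% DDM, 10 µM GGPP and 7 µM dansyl-GCVLS. Incubated 1 h at 30 °C, then acid-acetonitrile quench. Prenylated peptide measured by HPLC with fluorescence. IC50 from concentration-response curves.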

The target of assay [2] is T1, Geranylgeranyl pyrophosphate synthase (Homo sapiens) (UniProt O95749).
T1 sequence (whole entry): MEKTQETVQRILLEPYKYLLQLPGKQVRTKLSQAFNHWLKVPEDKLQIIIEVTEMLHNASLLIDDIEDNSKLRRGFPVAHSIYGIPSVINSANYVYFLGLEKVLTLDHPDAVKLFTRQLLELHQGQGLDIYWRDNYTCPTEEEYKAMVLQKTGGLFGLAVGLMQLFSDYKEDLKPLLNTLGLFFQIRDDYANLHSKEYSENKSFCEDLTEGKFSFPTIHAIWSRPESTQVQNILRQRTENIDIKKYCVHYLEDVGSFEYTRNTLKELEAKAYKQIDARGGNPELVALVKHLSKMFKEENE
Kind of assay: Inhibition of GGDPS in human RPMI-8226 cells assessed as disruption of Rap1a geranylgeranylation at 10 uM after 48 hrs by western blot analysis. The class given is cell-based. The method, boiled down:
(§1)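 RPMI-8226 human myeloma cells exposed 48 h to test agent. For Rap1a, RIPA whole-cell lysate probed with an antibody recognising only unmodified Rap1a, β-tubulin as loading control. Rab6 read from Triton X-114 aqueous versus detergent fractions, with β-tubulin for aqueous and calnexin for detergent loading. Equal protein by BCA, SDS-PAGE/immunoblot with ECL. Blots representative of two independent experiments.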
(In general: A western blot detects proteins with antibodies after separation by electrophoresis.)

The target of assay [3] is T2, Geranylgeranyl pyrophosphate synthase (Homo sapiens, UniProt O95749).
T2 sequence (O95749 whole entry): T1 sequence (whole entry)
Kind of assay: Inhibition of recombinant GGDPS (unknown origin) assessed as decrease in radiolabeld GGPP level using FPP and [14C]IPP as substrate treated with enzyme for 10 mins prior to substrate challenge for 30 mins by liquid scintillation counting analysis. The procedure, abridged: (§2)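 Enzyme (10 nM FDPS or 20 nM GGDPS) preincubated with compound 10 min at room temperature in 50 mM Tris-HCl pH 7.7, 20 mM MgCl2, 5 mM TCEP, 5 µg/mL BSA. Started with 10 µM GPP (FDPS) or 10 µM FPP (GGDPS) plus 10 µM [14C]-IPP; 37 °C, 30 min. Stopped with saturated NaCl, butanol-extracted, counted. IC50 from concentration-response curves.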

The target in assay [4] is Protein farnesyltransferase (Homo sapiens, UniProt P49354+P49356). Nature of the assay: Inhibition of recombinant FTase (unknown origin) assessed as decrease in prenylated fluorescent peptides level using dansyl-GCVLS and FPP as substrate after 1 hr by HPLC-fluorescence detection analysis. The assay is classed as protein-complex assay. The method, boiled down: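 3 nM recombinant FTase started reaction in pH 7.5 Tris buffer with DTT, 10 mM MgCl2, 10 µM ZnCl2, 0.04% DDM, plus 10 µM FPP and 5 µM dansyl-GCVLS. Run 1 h at 30 °C, stopped with acetonitrile/5% HCl, centrifuged. Prenylated peptide quantified by HPLC-fluorescence. IC50 taken from concentration-response curves.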

The target of assay [5] is T1, Geranylgeranyl pyrophosphate synthase (Homo sapiens). Nature of the assay: Inhibition of GGDPS in human RPMI-8226 cells assessed as disruption of Rab6 geranylgeranylation at 10 uM after 48 hrs by western blot analysis. The class given is cell-based. The method, boiled down: as §1
For assay [6], the target named is T3, Farnesyl pyrophosphate synthase (Homo sapiens) (UniProt P14324).
T3 sequence (whole entry): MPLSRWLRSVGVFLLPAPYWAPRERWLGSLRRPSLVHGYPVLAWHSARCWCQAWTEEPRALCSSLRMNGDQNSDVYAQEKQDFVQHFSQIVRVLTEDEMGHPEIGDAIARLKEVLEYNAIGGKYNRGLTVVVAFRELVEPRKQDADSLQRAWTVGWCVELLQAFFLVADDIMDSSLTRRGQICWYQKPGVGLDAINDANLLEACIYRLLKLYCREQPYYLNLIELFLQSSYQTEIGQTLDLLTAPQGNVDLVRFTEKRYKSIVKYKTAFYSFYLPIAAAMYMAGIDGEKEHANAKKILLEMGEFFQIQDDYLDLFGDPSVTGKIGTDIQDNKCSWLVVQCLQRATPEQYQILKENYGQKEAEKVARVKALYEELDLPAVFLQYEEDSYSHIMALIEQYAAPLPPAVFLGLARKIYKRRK
Nature of the assay: Inhibition of FDPS in human RPMI-8226 cells assessed as disruption of Ras farnesylation after 48 hrs by western blot analysis. The assay is classed as cell-based.

Assay [7] is described as follows: Inhibition of recombinant GGTase 2 (unknown origin) using recombinant Rab1A and [3H]GGPP as substrate after 20 mins by liquid scintillation counting analysis in presence of recombinant REP-2. More on the design: species or system Homo sapiens. The procedure, abridged:
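30 nM recombinant GGTase II with 2 µM His-tagged Rab1A (E. coli-expressed, Ni-NTA purified) and 1 µM REP-2 in HEPES buffer with MgCl2, DTT, NP-40. Started with 5 µM [3H]-GGPP, 20 min at 37 °C, ended with HCl/EtOH. Filtered on P-81 paper, washed and scintillation counted. Tested up to 1 mM.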

The target of assay [8] is T4, Farnesyl pyrophosphate synthase (Homo sapiens, UniProt P14324).
T4 sequence (P14324 whole entry): T3 sequence (whole entry)
Kind of assay: Inhibition of recombinant FDPS (unknown origin) assessed as decrease in radiolabeld […] level using GPP and [14C]IPP as substrate treated with enzyme for 10 mins prior to substrate challenge for 30 mins by liquid scintillation counting analysis. The method, boiled down: as §2

Assay [9] concerns the target T1, Geranylgeranyl pyrophosphate synthase (Homo sapiens). Particulars: RPMI-8226, 10 uM.
The target is the same in assay [10]. The note with it: RPMI-8226, 1 uM.
Assay [11] has the same target. The note with it: RPMI-8226, 10 uM. The source holds these as a separate data set.
Assay [12] has the same target. Particulars: RPMI-8226, 10 uM. The source holds these as a separate data set.
For assay [13] the target is unchanged. The note with it: RPMI-8226, 1 uM. The source holds these as a separate data set.
For assay [14] the target is unchanged. The note with it: RPMI-8226, 10 uM. The source holds these as a separate data set.
Assay [15] shares this target. The note with it: RPMI-8226, 1 uM. This is another data set of the same source.
Assay [16] addresses T5, 3-hydroxy-3-methylglutaryl-coenzyme A reductase (Homo sapiens) (UniProt P04035).
T5 sequence (whole entry): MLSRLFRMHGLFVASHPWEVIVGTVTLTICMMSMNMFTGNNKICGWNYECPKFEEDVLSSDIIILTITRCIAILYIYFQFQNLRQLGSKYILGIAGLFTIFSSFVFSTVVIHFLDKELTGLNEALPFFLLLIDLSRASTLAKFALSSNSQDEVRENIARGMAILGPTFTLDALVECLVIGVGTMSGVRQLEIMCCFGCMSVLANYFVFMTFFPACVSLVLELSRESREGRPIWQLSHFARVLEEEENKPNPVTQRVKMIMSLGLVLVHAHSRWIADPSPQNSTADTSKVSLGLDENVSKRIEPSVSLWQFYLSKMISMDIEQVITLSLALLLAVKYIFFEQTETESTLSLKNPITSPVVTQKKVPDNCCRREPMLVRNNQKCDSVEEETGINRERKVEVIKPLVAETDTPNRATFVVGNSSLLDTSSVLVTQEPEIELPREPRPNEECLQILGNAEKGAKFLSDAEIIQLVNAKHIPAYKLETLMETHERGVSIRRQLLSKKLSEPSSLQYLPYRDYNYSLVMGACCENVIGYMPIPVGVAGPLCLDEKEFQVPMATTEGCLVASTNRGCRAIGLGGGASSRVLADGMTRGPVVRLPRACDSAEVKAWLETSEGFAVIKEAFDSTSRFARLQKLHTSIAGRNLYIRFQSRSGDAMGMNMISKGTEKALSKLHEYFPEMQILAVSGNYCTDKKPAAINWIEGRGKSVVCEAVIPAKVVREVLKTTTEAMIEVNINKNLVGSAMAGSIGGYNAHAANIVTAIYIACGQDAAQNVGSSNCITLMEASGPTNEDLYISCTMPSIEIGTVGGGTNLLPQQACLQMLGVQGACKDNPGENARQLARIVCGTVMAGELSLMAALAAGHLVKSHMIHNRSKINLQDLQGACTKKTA
Kind of assay: Inhibition of HMG-coA reductase in human RPMI-8226 cells assessed as disruption of Rap1a geranylgeranylation at 10 uM after 48 hrs by western blot analysis in presence of 10 uM GGPP. The assay is classed as cell-based. The method, boiled down:
(§3)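 RPMI-8226 cells held 48 h with 10 µM inhibitor, with or without isoprenoid add-back (1 mM mevalonate, 10 µM FPP or 10 µM GGPP). RIPA whole-cell lysate immunoblotted with an antibody detecting only unmodified Rap1a, β-tubulin as loading control. Protein equalised by BCA. Two independent experiments.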

Assay [17] has as its target T5, 3-hydroxy-3-methylglutaryl-coenzyme A reductase (Homo sapiens). Nature of the assay: Inhibition of HMG-coA reductase in human RPMI-8226 cells assessed as disruption of Rap1a geranylgeranylation at 10 uM after 48 hrs by western blot analysis. The class given is cell-based. The procedure, abridged: as §3
Assay [18] shares this target. Kind of assay: Inhibition of HMG-coA reductase in human RPMI-8226 cells assessed as disruption of Rap1a geranylgeranylation at 10 uM after 48 hrs by western blot analysis in presence of 1 mM mevalonate. The assay is classed as cell-based. The procedure, abridged:
as §3

The source made the active and inactive calls. No cut-off for these calls is given here.

Consider `CC(C)=CCC[C@]1(C)O[C@@H]1Cn1cc(CC(P(=O)(O)O)P(=O)(O)O)nn1` (racemic), for which the IC50 in [1] is 300 µM; in assay [3], 17 µM; in assay [4], 340 µM; in [7] it was greater than 1000 µM; in assay [8], 47 µM. The “disruption of Rap1a geranylgeranylation (active/not active)” value in assay [2] is “inactive”. For the same compound, the “disruption of Rab6 geranylgeranylation (active/not active)” value in assay [5] was “inactive”. Also, in assay [6], the inhibition result was “inactive”.
For the compound `CC(C)=CCC/C(C)=C/CC(C/C=C(\C)CCC=C(C)C)(P(=O)(O)O)P(=O)(O)O`, in assay [2], the “disruption of Rap1a geranylgeranylation (active/not active)” value is “Active”. For the same compound, the “disruption of Rab6 geranylgeranylation (active/not active)” value in [5] is “Active”. Besides, in [6], the inhibition entry was “inactive”. Also, in [9], the inhibition entry is “Active”.
In the case of `CC(C)=CCC/C(C)=C\Cn1cc(CC(P(=O)(O)O)P(=O)(O)O)nn1`, the IC50 was 500 µM in assay [1], 400 µM in assay [4], greater than 1000 µM in assay [7] and 79 µM in assay [8]. Besides, the inhibition entry in assay [10], in assay [11], in [9], in assay [13], in [14] and in assay [15] was “Active” in each case. Further, the “disruption of Rap1a geranylgeranylation (active/not active)” value in assay [2] is “Active”. Further, the “disruption of Rab6 geranylgeranylation (active/not active)” value in assay [5] is “Active”. For the same compound, the inhibition result in assay [6] and in [12] was “inactive” throughout.
With `CC(C)=CCCC(C)=CCn1cc(CC(P(=O)(O)O)P(=O)(O)O)nn1` (mixture of isomers), the IC50 in assay [1] is 200 µM; in [4] it was 500 µM; in assay [7] it was greater than 1000 µM; in assay [8] it was 84 µM. In [2], the “disruption of Rap1a geranylgeranylation (active/not active)” value was “Active”. Further, the “disruption of Rab6 geranylgeranylation (active/not active)” value in assay [5] was “Active”. In assay [6], the inhibition entry is “inactive”. Besides, the inhibition entry in [9], in assay [13] and in [15] was “Active” each time.
`CC[C@H](C)C(=O)O[C@H]1C[C@@H](C)C=C2C=C[C@H](C)[C@H](CC[C@@H]3C[C@@H](O)CC(=O)O3)[C@H]21`: the inhibition entry in [16] and in assay [18] was “inactive” in each case. For the same compound, the inhibition result in assay [17] is “Active”.
`CC(C)=CCC/C(C)=C/Cn1cc(CC(P(=O)(O)O)P(=O)(O)O)nn1`: the IC50 is 340 µM in assay [1], greater than 500 µM in assay [4], greater than 1000 µM in assay [7] and 57 µM in assay [8]. Besides, in assay [2], the “disruption of Rap1a geranylgeranylation (active/not active)” value was “Active”. Moreover, the inhibition entry in assay [6], in [9], in [13] and in assay [15] was “inactive” each time.
For the compound `CC(C)=CCC[C@@]1(C)O[C@@H]1Cn1cc(CC(P(=O)(O)O)P(=O)(O)O)nn1` (racemic), the IC50 in assay [1] is 500 µM; in assay [3], 23 µM; in assay [4], 400 µM; in assay [7], greater than 1000 µM; in assay [8], 33 µM. Further, in [2], the “disruption of Rap1a geranylgeranylation (active/not active)” value was “inactive”. Besides, the “disruption of Rab6 geranylgeranylation (active/not active)” value in [5] is “inactive”. Moreover, the inhibition entry in assay [6] is “inactive”.

The IC50 is the point on the concentration scale where inhibition reaches its midpoint.
